Results from article PMC5108443 (Cardiovascular Therapeutics, 2016).
One block for each molecule: values may come before it.

Assays:
[1] = Steady-state plasma pharmacokinetics of LCZ696 analytes; format: in vivo, human; details: for T1/2, mean (SD): LCZ696 200 mg bid (Day 21), patients with stable HF; for Exposure in patients with HF higher than in healthy subjects: LCZ696 200 mg bid, healthy-subject exposure from ref 20; for Dose proportionality of Cmax and AUC0-12 h: between LCZ696 100- and 200-mg doses; for Tmax / AUC(0-t) / Cmax: human, plasma
urine cGMP = assay: Urine cGMP; format: in vivo, human; details: for Urine cGMP, ratio-to-baseline (95% CI): geometric mean ratio; for Urine cGMP: geometric mean
[2] = system: plasma renin concentration (PRC); assay: Plasma renin concentration; format: in vivo, human; details: for PRC, ratio-to-baseline (95% CI): geometric mean ratio; for PRC, predose: geometric mean
How it was run: (§1)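 Chronic HF patients (NYHA II–IV, LVEF ≤40%), domiciled on a fixed 3 g sodium/5 g potassium diet. ACEI/ARB stopped over a 24-h run-in. Oral test compound given 100 mg bid for 7 days, then 200 mg bid for 14 days. Plasma drawn at baseline, predose, and 4, 12, 16, 24 h post-dose on Days 7 and 21. Geometric means; ratio-to-baseline with 95% CI by paired t-test on log data.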

plasma ANP = assay: Plasma ANP; format: in vivo, human; details: for Plasma ANP, ratio-to-baseline (95% CI): geometric mean ratio; for Plasma ANP, predose: geometric mean
[3] = system: plasma renin activity (PRA); assay: Plasma renin activity; format: in vivo, human; details: for PRA, ratio-to-baseline (95% CI): geometric mean ratio; for PRA, predose: geometric mean
How it was run: as §1

plasma aldosterone = assay: Plasma aldosterone; format: in vivo, human
How it was run: as §1

plasma cGMP = assay: Plasma cGMP; format: in vivo, human; details: for Plasma cGMP, ratio-to-baseline (95% CI): geometric mean ratio; for Plasma cGMP, predose: geometric mean
[4] = Urinary sodium, potassium and creatinine excretion; format: in vivo, human; details: either treatment period (100 and 200 mg bid)
How it was run: (§2)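 Same patients, diet and oral dosing schedule. Urine collected over 24 h as two 12-h fractions (8:00–20:00, 20:00–8:00) at baseline, Day 7 and Day 21. Volume recorded; sodium, potassium and creatinine measured by standard laboratory methods, NT-proBNP by Elecsys immunoassay. Geometric means calculated; ratio-to-baseline by paired t-test on log-transformed data.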

urinary NT-proBNP = assay: Urinary NT-proBNP; format: in vivo, human
How it was run: as §2

[5] = Safety and tolerability: adverse events; format: in vivo, human
How it was run: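 Open-label study in HFrEF patients: 24-h run-in with ACEI/ARB stopped and other HF drugs kept, then oral test compound 100 mg bid for 7 days and 200 mg bid for 14 days. Patients domiciled on a standardized diet of 3 g sodium and 5 g potassium daily. Monitoring by ECG, vital signs, and electrolyte, renal and hepatic panels. Safety set comprised all patients dosed at least once.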

[6] = patients with HFrEF, PARADIGM-HF; cited from earlier work
urine ANP = assay: Urine ANP; format: in vivo, human; details: for Urine ANP, ratio-to-baseline (95% CI): geometric mean ratio; for Urine ANP: geometric mean
plasma NT-proBNP = assay: Plasma NT-proBNP; format: in vivo, human
How it was run: as §1

[7] = system: plasma endothelin-1 (ET-1); assay: Plasma endothelin-1; format: in vivo, human
How it was run: as §1

[8] = Day 7 (LCZ696 100 mg bid), N=30
[9] = Day 21 (LCZ696 200 mg bid), N=27
[10] = Day 21, predose, LCZ696 200 mg bid for 14 days

T1/2, mean (SD) ([1]; oral): 18.4 (6.8) h | Exposure in patients with HF higher than in healthy subjects [1]: ~110% | Dose proportionality of Cmax and AUC0-12 h [1]: approximately dose‐proportional | Tmax ([1]; oral, 200 mg): ≤ 2.5 h | AUC(0-t) ([1]; po, 100 mg): 82600 ng·h/mL | Cmax ([1]; po, 100 mg): 9100 ng/mL | Tmax ([1]; po, 100 mg): 2.5 h | AUC(0-t) ([1]; po, 200 mg): 147000 ng·h/mL | Cmax ([1]; po, 200 mg): 16300 ng/mL | Tmax ([1]; po, 200 mg): 2 h
Molecule: C[C@H](C[C@@H](Cc1ccc(-c2ccccc2)cc1)NC(=O)CCC(=O)O)C(=O)O [LBQ657]

T1/2, mean (SD) ([1]; oral): 3.9 (3.6) h | Exposure in patients with HF higher than in healthy subjects [1]: approximately 55% | Dose proportionality of Cmax and AUC0-12 h [1]: approximately dose‐proportional | Tmax ([1]; oral, 200 mg): ≤ 0.5 h | AUC(0-t) ([1]; po, 100 mg): 1540 ng·h/mL | Cmax ([1]; po, 100 mg): 1230 ng/mL | Tmax ([1]; po, 100 mg): 0.5 h | AUC(0-t) ([1]; po, 200 mg): 3150 ng·h/mL | Cmax ([1]; po, 200 mg): 2410 ng/mL | Tmax ([1]; po, 200 mg): 0.5 h
Molecule: CCOC(=O)[C@H](C)C[C@@H](Cc1ccc(-c2ccccc2)cc1)NC(=O)CCC(=O)O [Sacubitril, sacubitril]

T1/2, mean (SD) ([1]; oral): 13.7 (5.0) h | Exposure in patients with HF higher than in healthy subjects [1]: ~132% | Dose proportionality of Cmax and AUC0-12 h [1]: less than dose‐proportional | Tmax ([1]; oral, 200 mg): ≤ 2 h | AUC(0-t) ([1]; po, 100 mg): 25900 ng·h/mL | Cmax ([1]; po, 100 mg): 3810 ng/mL | Tmax ([1]; po, 100 mg): 2 h | AUC(0-t) ([1]; po, 200 mg): 38800 ng·h/mL | Cmax ([1]; po, 200 mg): 6040 ng/mL | Tmax ([1]; po, 200 mg): 2 h
Molecule: CCCCC(=O)N(Cc1ccc(-c2ccccc2-c2nnn[nH]2)cc1)[C@H](C(=O)O)C(C)C [Valsartan, valsartan, reference compound]

Molecule: Sacubitril/valsartan [LCZ696]
Urine cGMP, ratio-to-baseline (95% CI) (urine cGMP; Day 7 (LCZ696 100 mg bid)): 1.17 (0.97–1.40) P = 0.090 | Urine cGMP (urine cGMP; [8]): 1096.09 nmol | Urine cGMP, ratio-to-baseline (95% CI) (urine cGMP; Day 21 (LCZ696 200 mg bid)): 1.22 (1.01–1.47) P = 0.040 | Urine cGMP (urine cGMP; [9]): 1180.57 nmol | PRC, ratio-to-baseline (95% CI) ([2]; Day 7 (LCZ696 100 mg bid)): 4.30 (2.78–6.64) P < 0.001 | PRC, predose [2, 8]: 42.64 pg/mL | PRC, ratio-to-baseline (95% CI) ([2]; Day 21 (LCZ696 200 mg bid)): 3.50 (2.13–5.76) P < 0.001 | PRC, predose [2, 9]: 34.11 pg/mL | Plasma ANP, ratio-to-baseline (95% CI) (plasma ANP; Day 7 (LCZ696 100 mg bid)): 0.92 (0.80–1.05) P = 0.223 | Plasma ANP, predose (plasma ANP; [8]): 105.20 pg/mL | Plasma ANP, ratio-to-baseline (95% CI) (plasma ANP; Day 21 (LCZ696 200 mg bid)): 1.00 (0.80–1.26) P = 0.986 | Plasma ANP, predose (plasma ANP; [9]): 110.83 pg/mL | Plasma ANP versus baseline (plasma ANP; either treatment period (100 and 200 mg bid)): not significantly different from baseline | PRA, ratio-to-baseline (95% CI) ([3]; Day 7 (LCZ696 100 mg bid)): 3.94 (2.27–6.87) P < 0.001 | PRA, predose ([3]; Day 7 (LCZ696 100 mg bid), 29 patients): 2.70 ng/mL/h | PRA, ratio-to-baseline (95% CI) ([3]; Day 21 (LCZ696 200 mg bid)): 2.27 (1.20–4.32) P = 0.014 | PRA, predose ([3]; Day 21 (LCZ696 200 mg bid), 26 patients): 1.64 ng/mL/h | Predose plasma aldosterone level compared with baseline (plasma aldosterone; Day 7 (LCZ696 100 mg bid)): trend toward a reduction | Decrease in plasma aldosterone levels (plasma aldosterone; Day 21): 21% | Plasma aldosterone, ratio-to-baseline [95% CI] (plasma aldosterone; [10]): 0.79 [0.65–0.95] | Plasma cGMP, ratio-to-baseline (95% CI) (plasma cGMP; Day 7 (LCZ696 100 mg bid)): 1.24 (1.06–1.45) P = 0.008 | Plasma cGMP, predose (plasma cGMP; Day 7 (LCZ696 100 mg bid), N=30, patients with HFrEF): 13.83 nmol/L | Plasma cGMP, ratio-to-baseline (95% CI) (plasma cGMP; Day 21 (LCZ696 200 mg bid)): 1.38 (1.16–1.65) P < 0.001 | Plasma cGMP, predose (plasma cGMP; [9]): 15.07 nmol/L | Change in mean urinary sodium, potassium, and creatinine excretion [4]: No statistically significant changes | Urinary NT-proBNP, ratio-to-baseline (urinary NT-proBNP; after LCZ696 100 mg bid for 7 days): 0.68 | Urinary NT-proBNP, ratio-to-baseline (urinary NT-proBNP; after LCZ696 200 mg bid for 14 days): 0.74 | Dose relation of the frequency of AEs ([5]; 100 vs 200 mg bid): not dose related | Deaths or serious AEs during the study ([5]; LCZ696 100 mg bid 7 days then 200 mg bid 14 days, 30 patients): No deaths or serious AEs occurred | Subjects with AE ([5]; LCZ696 100 mg bid (N=30), 7-day titration period): 16 (53.3%) n (%) | Overall tolerability ([5]; LCZ696 100 mg bid for 7 days and 200 mg bid for 14 days): well tolerated | Subjects with AE ([5]; LCZ696 200 mg bid (N=30), 14-day treatment period): 15 (50.0%) n (%) | Subjects with AE ([5]; Total (N=30)): 21 (70.0%) n (%) | Patients who completed the study treatment as per protocol ([5]; of 30 patients): 27 (90%) n (%) | Hypotension reported as an AE ([5]; whole study): not reported | Reduction of CV and all-cause mortality and HF hospitalizations versus enalapril [6]: superior | Urine ANP, ratio-to-baseline (95% CI) (urine ANP; Day 7 (LCZ696 100 mg bid)): 1.69 (1.40–2.03) P < 0.001 | Urine ANP (urine ANP; [8]): 353.42 ng | Urine ANP, ratio-to-baseline (95% CI) (urine ANP; Day 21 (LCZ696 200 mg bid)): 1.82 (1.54–2.17) P < 0.001 | Urine ANP (urine ANP; [9]): 378.48 ng | Plasma NT-proBNP, ratio-to-baseline [95% CI] (plasma NT-proBNP; Day 7 (LCZ696 100 mg bid)): 0.53 [0.45–0.62] | Plasma NT-proBNP, ratio-to-baseline [95% CI] (plasma NT-proBNP; Day 21 (LCZ696 200 mg bid)): 0.56 [0.45–0.70] | Predose plasma ET-1 level compared with baseline ([7]; Day 7 (LCZ696 100 mg bid)): trend toward a reduction | Plasma ET-1, ratio-to-baseline [95% CI] [7, 10]: 0.80 [0.71–0.91]
